According to ChEMBL document CHEMBL4834419 (J Med Chem, 2021):

Legend:
Format in all cases: cell-based
[1] = target: T1, Retinoic acid receptor RXR-beta (Homo sapiens, UniProt P28702); assay: Agonist activity at human RXRbeta transfected in human HEK293T cells co-expressing pFR/pRL-Luc incubated for 14 to 16 hrs by hybrid reporter gene assay
T1 sequence (P28702 whole entry): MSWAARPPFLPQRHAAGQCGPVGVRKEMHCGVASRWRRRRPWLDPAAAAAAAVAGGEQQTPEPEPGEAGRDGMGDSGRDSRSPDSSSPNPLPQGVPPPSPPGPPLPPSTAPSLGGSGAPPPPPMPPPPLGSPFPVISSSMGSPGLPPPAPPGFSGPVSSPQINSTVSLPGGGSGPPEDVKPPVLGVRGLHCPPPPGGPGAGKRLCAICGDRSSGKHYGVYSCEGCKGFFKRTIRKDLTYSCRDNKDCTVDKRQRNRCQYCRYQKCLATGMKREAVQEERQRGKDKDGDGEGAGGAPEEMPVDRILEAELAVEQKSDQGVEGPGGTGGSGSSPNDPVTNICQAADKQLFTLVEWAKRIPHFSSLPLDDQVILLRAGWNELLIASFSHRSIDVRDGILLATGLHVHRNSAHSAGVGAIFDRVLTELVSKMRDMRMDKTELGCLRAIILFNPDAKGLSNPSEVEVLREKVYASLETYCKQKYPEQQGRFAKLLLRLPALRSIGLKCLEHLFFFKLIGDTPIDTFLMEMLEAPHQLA

[2] = target: T2, Retinoic acid receptor RXR-alpha (Homo sapiens, UniProt P19793); assay: Agonist activity at human RXRalpha transfected in human HEK293T cells co-expressing pFR/pRL-Luc incubated for 14 to 16 hrs by hybrid reporter gene assay
T2 sequence (P19793 whole entry): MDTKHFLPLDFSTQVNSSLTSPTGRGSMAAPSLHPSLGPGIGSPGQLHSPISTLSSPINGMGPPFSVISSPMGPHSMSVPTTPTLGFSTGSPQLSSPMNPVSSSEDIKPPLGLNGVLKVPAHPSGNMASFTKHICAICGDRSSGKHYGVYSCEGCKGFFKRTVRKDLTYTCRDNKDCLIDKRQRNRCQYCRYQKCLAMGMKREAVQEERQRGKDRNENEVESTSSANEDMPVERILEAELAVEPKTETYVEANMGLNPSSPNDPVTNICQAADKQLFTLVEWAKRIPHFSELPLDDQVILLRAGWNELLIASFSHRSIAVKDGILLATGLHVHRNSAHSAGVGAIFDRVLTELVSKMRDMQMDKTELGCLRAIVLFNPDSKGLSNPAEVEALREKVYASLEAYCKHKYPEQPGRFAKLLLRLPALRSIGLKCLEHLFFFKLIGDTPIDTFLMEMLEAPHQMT

[3] = target: T3, Peroxisome proliferator-activated receptor delta (Homo sapiens) (UniProt Q03181); assay: Agonist activity against human PPARdelta in human HEK293T cells co-expressing pFR/pRL-Luc assessed as receptor activation at 10 uM incubated for 14 to 16 hrs by hybrid reporter gene assay relative to bexarotene; conditions: filed as agonist, time 14-16 hrs
T3 sequence (whole entry): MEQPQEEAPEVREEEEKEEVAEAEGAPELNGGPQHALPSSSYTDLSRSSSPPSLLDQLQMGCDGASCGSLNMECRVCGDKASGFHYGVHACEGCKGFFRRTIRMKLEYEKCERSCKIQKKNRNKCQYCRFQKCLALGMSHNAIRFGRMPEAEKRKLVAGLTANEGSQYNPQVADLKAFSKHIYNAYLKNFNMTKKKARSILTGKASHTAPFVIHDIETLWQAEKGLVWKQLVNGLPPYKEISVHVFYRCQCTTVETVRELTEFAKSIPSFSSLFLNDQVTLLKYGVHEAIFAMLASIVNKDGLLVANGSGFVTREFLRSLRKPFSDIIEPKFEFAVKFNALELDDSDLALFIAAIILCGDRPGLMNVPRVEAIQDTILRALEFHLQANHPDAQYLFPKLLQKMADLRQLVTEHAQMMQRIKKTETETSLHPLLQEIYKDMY
How it was run: (§1)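 Gal4 hybrid reporter assay in HEK293T cells, seeded 24 h before transfection (Lipofectamine LTX, Opti-MEM) with pFR-Luc, pRL-SV40 and pFA-CMV plasmid carrying the hinge region and LBD of the human receptor. After 5 h, compound added in 0.1% DMSO, with 0.1% DMSO alone as untreated control. Dual-Glo luciferase read after 14−16 h; firefly/renilla normalized; duplicates, ≥2 independent experiments.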

[4] = target: T4, Oxysterols receptor LXR-alpha (Homo sapiens) (UniProt Q13133); assay: Agonist activity against human LXRalpha in human HEK293T cells co-expressing pFR/pRL-Luc assessed as receptor activation at 10 uM incubated for 14 to 16 hrs by hybrid reporter gene assay relative to bexarotene; conditions: filed as agonist, time 14-16 hrs; how it was run: as §1
T4 sequence (whole entry): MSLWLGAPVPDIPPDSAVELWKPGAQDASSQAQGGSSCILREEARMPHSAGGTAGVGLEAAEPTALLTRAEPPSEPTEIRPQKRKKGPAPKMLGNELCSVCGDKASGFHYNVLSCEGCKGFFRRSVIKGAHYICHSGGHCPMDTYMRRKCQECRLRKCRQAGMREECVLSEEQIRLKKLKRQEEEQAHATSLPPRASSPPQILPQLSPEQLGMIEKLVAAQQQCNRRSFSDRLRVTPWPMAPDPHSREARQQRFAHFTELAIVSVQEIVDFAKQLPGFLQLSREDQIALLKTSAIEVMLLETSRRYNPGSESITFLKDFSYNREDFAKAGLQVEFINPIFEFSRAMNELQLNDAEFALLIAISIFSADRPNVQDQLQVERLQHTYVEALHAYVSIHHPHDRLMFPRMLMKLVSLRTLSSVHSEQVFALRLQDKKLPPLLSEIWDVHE

[5] = target: T5, Peroxisome proliferator-activated receptor alpha (Homo sapiens) (UniProt Q07869); assay: Agonist activity against human PPARalpha in human HEK293T cells co-expressing pFR/pRL-Luc assessed as receptor activation at 10 uM incubated for 14 to 16 hrs by hybrid reporter gene assay relative to bexarotene; conditions: filed as agonist, time 14-16 hrs; how it was run: as §1
T5 sequence (whole entry): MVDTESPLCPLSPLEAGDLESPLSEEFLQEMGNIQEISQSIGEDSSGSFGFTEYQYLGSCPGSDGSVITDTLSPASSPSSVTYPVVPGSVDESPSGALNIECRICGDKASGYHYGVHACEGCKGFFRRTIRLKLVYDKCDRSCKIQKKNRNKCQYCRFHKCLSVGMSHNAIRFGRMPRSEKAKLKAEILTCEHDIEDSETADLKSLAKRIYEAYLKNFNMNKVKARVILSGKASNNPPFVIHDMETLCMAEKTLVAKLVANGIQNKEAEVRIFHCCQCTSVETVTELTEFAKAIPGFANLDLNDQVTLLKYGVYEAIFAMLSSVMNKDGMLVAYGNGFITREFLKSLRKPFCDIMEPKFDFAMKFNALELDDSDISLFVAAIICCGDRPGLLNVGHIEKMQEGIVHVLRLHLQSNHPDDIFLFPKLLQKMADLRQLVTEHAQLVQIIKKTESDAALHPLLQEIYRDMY

- EC50 [1]: 350 nM
- EC50 [2]: 250 nM
- Activity [3]: 1%
- Activity [4]: 1%
- Activity [5]: 2%
Structure (SMILES): O=C(O)CCCc1cc(-c2cc(Cl)cc(Cl)c2)n(-c2ccccc2)n1
